# Measurements published in ChEMBL document CHEMBL1145462, “In vivo pharmacodynamic activity of the glycopeptide dalbavancin” (Antimicrob Agents Chemother, 2007).
# Legend:
# Staphylococcus aureus [1] = experiment: AUC/MIC ratio of Staphylococcus aureus Smith infected neutropenic mouse thigh infection model at 95 mg/kg, ip administered every 72 hrs by 1-log killing experiment; assay type: functional; details: route intraperitoneal
# Staphylococcus aureus [2] = experiment: AUC/MBC ratio of Staphylococcus aureus 33591 infected neutropenic mouse thigh infection model at 22.3 mg/kg, ip administered every 24 hrs by static effect experiment; assay type: functional; details: route intraperitoneal
# Streptococcus pneumoniae [3] = experiment: Bactericidal activity against penicillin-susceptible Streptococcus pneumoniae ATCC 10813 infected neutropenic Swiss ICR mouse thigh infection model assessed as drug level causing 1-log reduction of bacterial count at 2.3 mg/kg, ip dosed every 12 hrs; assay type: functional; details: route intraperitoneal
# How it was run: (§1)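 Neutropenic mice (cyclophosphamide ip 150 mg/kg day −4, 100 mg/kg day −1, then every 48 h) received 0.1 ml log-phase inoculum per thigh under halothane. Intraperitoneal dalbavancin started 2 h later and was given for 6 days at q12h, q24h, q36h or q72h, two mice per regimen. Thigh CFU were counted at 144 h. Endpoint doses relative to start-of-therapy counts came from Hill-model nonlinear regression and are expressed per 24 h.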
# Streptococcus pneumoniae [4] = experiment: Antibacterial activity against Streptococcus pneumoniae 1199 by microdilution method; assay type: functional
# How it was run: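 MIC and MBC were determined by CLSI broth microdilution, in duplicate on at least two occasions. Staphylococci were grown in Mueller-Hinton broth and agar; pneumococci were plated on sheep blood agar.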
# Streptococcus pneumoniae [5] = experiment: AUC/MIC ratio of Streptococcus pneumoniae 1199 infected neutropenic mouse thigh infection model at 0.99 mg/kg, ip administered every 72 hrs by 2-log killing experiment; assay type: functional; details: route intraperitoneal
# Staphylococcus aureus [6] = experiment: Antibacterial activity against methicillin-resistant Staphylococcus aureus by microdilution method; assay type: functional
# How it was run: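 MICs in duplicate on at least two occasions by standard CLSI broth microdilution; S. aureus grown and quantified in Mueller-Hinton broth/agar.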
# [7] = Cmax in bacterial pathogen-infected neutropenic Swiss ICR mouse thigh infection model at 2.5 mg/kg, ip; assay type: ADME, organism-based; set-up: dose 2.5 mg/kg, route intraperitoneal; details: in vivo
# How it was run: (§2)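 Single-dose serum PK in thigh-infected neutropenic mice; intraperitoneal dalbavancin (0.2 ml/dose) at 2.5–80 mg/kg. Blood from groups of three mice at 0.5–96 h by retroorbital aspiration; plasma level by Bacillus subtilis microbiologic assay (detection limit 0.10 mg/liter). Noncompartmental analysis; AUC by trapezoidal rule from mean concentrations, extrapolated to infinity.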
# Staphylococcus aureus [8] = experiment: AUC/MBC ratio of Staphylococcus aureus Smith infected neutropenic mouse thigh infection model at 33.5 mg/kg, ip administered every 24 hrs by static effect experiment; assay type: functional; details: route intraperitoneal
# Staphylococcus aureus [9] = experiment: Antibacterial activity against methicillin-resistant Staphylococcus aureus in presence of 95% mouse serum; assay type: functional
# How it was run: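 MIC determined in broth, heat-treated (100°C, 30 min) 95% mouse serum, and 95% mouse serum ultrafiltrate, using arithmetic dilutions of 0.02 mg/liter per tube. Protein binding estimated as (MIC in 95% serum − MIC in ultrafiltrate)/MIC in 95% serum.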
# Staphylococcus aureus [10] = experiment: AUC/MIC ratio of methicillin-resistant Staphylococcus aureus infected neutropenic mouse thigh infection model at 62 mg/kg, ip administered every 72 hrs by 1-log killing experiment; assay type: functional; details: route intraperitoneal
# Staphylococcus aureus [11] = experiment: AUC/MIC ratio of Staphylococcus aureus 33591 infected neutropenic mouse thigh infection model at 33.5 mg/kg, ip administered every 24 hrs by 2-log killing experiment; assay type: functional; details: route intraperitoneal
# Streptococcus pneumoniae [12] = experiment: Bactericidal activity against penicillin-susceptible Streptococcus pneumoniae ATCC 10813 infected neutropenic Swiss ICR mouse thigh infection model assessed as drug level causing 1-log reduction of bacterial count at 1.26 mg/kg, ip dosed every 36 hrs; assay type: functional; details: route intraperitoneal
# Staphylococcus aureus [13] = experiment: AUC/MIC ratio of Staphylococcus aureus 31005 infected neutropenic mouse thigh infection model at 67.7 mg/kg, ip administered every 72 hrs by static effect experiment; assay type: functional; details: route intraperitoneal
# [14] = AUC in bacterial pathogen-infected neutropenic Swiss ICR mouse thigh infection model at 2.5 mg/kg, ip; assay type: ADME, organism-based; set-up: dose 2.5 mg/kg, route intraperitoneal; details: in vivo; how it was run: as §2
# Staphylococcus aureus [15] = experiment: AUC/MBC ratio of Staphylococcus aureus 33591 infected neutropenic mouse thigh infection model at 74 mg/kg, ip administered every 72 hrs by static effect experiment; assay type: functional; details: route intraperitoneal
# Staphylococcus aureus [16] = experiment: AUC/MIC ratio of Staphylococcus aureus Smith infected neutropenic mouse thigh infection model at 59 mg/kg, ip administered every 72 hrs by static effect experiment; assay type: functional; details: route intraperitoneal
# Staphylococcus aureus [17] = experiment: AUC/MBC ratio of Staphylococcus aureus ATCC 25923 infected neutropenic mouse thigh infection model at 185 mg/kg, ip administered every 72 hrs by 1-log killing experiment; assay type: functional; details: route intraperitoneal
# [18] = AUC in bacterial pathogen-infected neutropenic Swiss ICR mouse thigh infection model at 40 mg/kg, ip; assay type: ADME, organism-based; set-up: dose 40 mg/kg, route intraperitoneal; details: in vivo
# How it was run: (§3)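 Thigh-infected neutropenic mice received single intraperitoneal doses (2.5, 5, 10, 20, 40, 80 mg/kg; 0.2 ml/dose). Blood was drawn by retroorbital aspiration from groups of three mice at 0.5, 1, 2, 4, 6, 24, 48, 72 and 96 h. Plasma levels were measured by microbiologic assay with Bacillus subtilis (detection limit 0.10 mg/liter). Noncompartmental analysis was used: half-life by linear least-squares regression, AUC by trapezoidal rule.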
# Staphylococcus aureus [19] = experiment: AUC/MIC ratio of Staphylococcus aureus Smith infected neutropenic mouse thigh infection model at 33.5 mg/kg, ip administered every 24 hrs by static effect experiment; assay type: functional; details: route intraperitoneal
# Staphylococcus aureus [20] = experiment: Bactericidal activity against […] Staphylococcus aureus ATCC 29213 infected neutropenic Swiss ICR mouse thigh infection model assessed as drug level causing 1-log reduction of bacterial count at 10 mg/kg, ip dosed every 72 hrs; assay type: functional; details: route intraperitoneal
# How it was run: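 Neutropenic thigh-infected mice were treated ip starting 2 h post-infection for 144 h, with doses given q24h or q72h. Thigh CFU were fitted to a sigmoid Hill Emax model by nonlinear least squares. The dose giving a 1-log10 reduction versus start-of-therapy counts was derived from the fit, together with the free-drug 24-h AUC/MIC.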
# Staphylococcus aureus [21] = experiment: Bactericidal activity against […] Staphylococcus aureus ATCC 29213 infected neutropenic Swiss ICR mouse thigh infection model assessed as drug level causing 1-log reduction of bacterial count at 15 mg/kg, ip dosed every 36 hrs; assay type: functional; details: route intraperitoneal
# Streptococcus pneumoniae [22] = experiment: Bactericidal activity against penicillin-susceptible Streptococcus pneumoniae ATCC 10813 infected neutropenic Swiss ICR mouse thigh infection model assessed as drug level causing 2-log reduction of bacterial count at 1.34 mg/kg, ip dosed every 24 hrs; assay type: functional; details: route intraperitoneal; how it was run: as §1
# Streptococcus pneumoniae [23] = experiment: AUC/MIC ratio of Streptococcus pneumoniae ATCC 10813 infected neutropenic mouse thigh infection model at 0.77 mg/kg, ip administered every 72 hrs by 1-log killing experiment; assay type: functional; details: route intraperitoneal
# Mus musculus = experiment: AUC in bacterial pathogen-infected neutropenic Swiss ICR mouse thigh infection model at 10 mg/kg, ip; assay type: ADME, organism-based; set-up: dose 10 mg/kg, route intraperitoneal; details: in vivo; how it was run: as §3
# Streptococcus pneumoniae [24] = experiment: AUC/MIC ratio of Streptococcus pneumoniae 1396 infected neutropenic mouse thigh infection model at 0.61 mg/kg, ip administered every 72 hrs by 1-log killing experiment; assay type: functional; details: route intraperitoneal
# Staphylococcus aureus [25] = experiment: AUC/MBC ratio of Staphylococcus aureus Smith infected neutropenic mouse thigh infection model at 95 mg/kg, ip administered every 72 hrs by 1-log killing experiment; assay type: functional; details: route intraperitoneal
# Staphylococcus aureus [26] = experiment: AUC/MBC ratio of Staphylococcus aureus 307109 infected neutropenic mouse thigh infection model at 34 mg/kg, ip administered every 72 hrs by 1-log killing experiment; assay type: functional; details: route intraperitoneal
smiles,measurement,setting,value
CN[C@H]1C(=O)N[C@@H]2Cc3ccc(cc3)Oc3cc4cc(c3O[C@@H]3O[C@H](C(=O)O)[C@@H](O)[C@H](O)[C@H]3NC(=O)CCCCCCCCC(C)C)Oc3ccc(cc3Cl)[C@@H](O)[C@@H]3NC(=O)[C@H](NC(=O)[C@@H]4NC(=O)[C@@H](NC2=O)c2cc(cc(O)c2Cl)Oc2cc1ccc2O)c1ccc(O)c(c1)-c1c(O[C@H]2O[C@H](CO)[C@@H](O)[C@H](O)[C@@H]2O)cc(O)cc1[C@@H](C(=O)NCCCN(C)C)NC3=O [DALBAVANCIN],RatioAUC/MIC,Staphylococcus aureus [1],163
same,Ratio,Staphylococcus aureus [2],46
same,Activity,Streptococcus pneumoniae [3],2.8
same,MBC,Streptococcus pneumoniae [4],4 ng/mL
same,MIC,Streptococcus pneumoniae [4],4 ng/mL
same,RatioAUC/MIC,Streptococcus pneumoniae [5],35.3
same,MBC,Staphylococcus aureus [6],0.25 µg/mL
same,MIC,Staphylococcus aureus [6],0.06 µg/mL
same,Cmax,[7],7400 ng/mL
same,Ratio,Staphylococcus aureus [8],75
same,MIC,Staphylococcus aureus [9],32 µg/mL
same,RatioAUC/MIC,Staphylococcus aureus [10],202
same,RatioAUC/MIC,Staphylococcus aureus [11],157
same,Activity,Streptococcus pneumoniae [12],1.53
same,RatioAUC/MIC,Staphylococcus aureus [13],223
same,AUC,[14],98000 ng·h/mL
same,Ratio,Staphylococcus aureus [15],59
same,RatioAUC/MIC,Staphylococcus aureus [16],96
same,Ratio,Staphylococcus aureus [17],76.1
same,AUC,[18],5360 µg·h/mL
same,RatioAUC/MIC,Staphylococcus aureus [19],156
same,Activity,Staphylococcus aureus [20],31
same,Activity,Staphylococcus aureus [21],36
same,Activity,Streptococcus pneumoniae [22],1.75
same,RatioAUC/MIC,Streptococcus pneumoniae [23],1.6
same,AUC,Mus musculus,579 mg·h/L
same,RatioAUC/MIC,Streptococcus pneumoniae [24],4.3
same,Ratio,Staphylococcus aureus [25],78
same,Ratio,Staphylococcus aureus [26],12.9
